Test results reported in publication PMC10120451 (Journal of Enzyme Inhibition and Medicinal Chemistry, 2023).
In brackets after ≈: the same amount, converted by molar mass.

Columns and labels:
recombinant human PDIA1 = recombinant human PDIA1 (Homo sapiens, UniProt P07237); assay: Enzymatic insulin reduction; type: biochemical; conditions: for IC50: PDIA1 IC50, insulin reduction assay, full-length PDIA1 6 µg/ml (96 nM), pH 7.6, 37 °C
recombinant human PDIA3 = biological target: T1, recombinant human PDIA3 (Homo sapiens, UniProt P30101); assay: Enzymatic insulin reduction; type: biochemical
T1 sequence (P30101 25-505): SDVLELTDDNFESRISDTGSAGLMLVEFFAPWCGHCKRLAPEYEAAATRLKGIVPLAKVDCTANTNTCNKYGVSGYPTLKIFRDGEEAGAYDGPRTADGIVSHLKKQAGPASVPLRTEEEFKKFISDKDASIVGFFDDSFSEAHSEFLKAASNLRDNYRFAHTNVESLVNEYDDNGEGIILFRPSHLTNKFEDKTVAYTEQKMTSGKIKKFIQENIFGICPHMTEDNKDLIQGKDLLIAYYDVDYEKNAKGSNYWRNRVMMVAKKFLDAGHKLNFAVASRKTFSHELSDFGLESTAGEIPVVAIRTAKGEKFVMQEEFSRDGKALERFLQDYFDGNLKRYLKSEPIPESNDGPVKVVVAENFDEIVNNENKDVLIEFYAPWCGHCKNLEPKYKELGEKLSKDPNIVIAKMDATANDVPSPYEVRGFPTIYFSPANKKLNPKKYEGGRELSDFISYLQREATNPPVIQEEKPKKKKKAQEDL
Method in brief: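 Recombinant human PDIA3 (E. coli-expressed), 12 µg/ml (205 nM), was preincubated with test compound in 0.1 mM phosphate buffer pH 7.6, 2 mM EDTA and 0.08 mM DTT. Final DMSO was below 1%. Reaction was started with insulin plus DTT (final 0.15 mM insulin, 0.16 mM DTT). β-chain aggregation turbidity was read at 650 nm for 60 min at 37 °C.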

[1] = Basal cytotoxicity test, neutral red uptake; type: cell-based; conditions: mouse, Balb/c 3T3 mouse embryo fibroblast cells
CaCo-2 cells = assay: 72 h proliferation inhibition test; type: cell-based, human; conditions: SRB
HT-29 cells = assay: 72 h proliferation inhibition test; type: cell-based, human; conditions: SRB
[2] = biological target: PDIA1a domain (residues 18–137) of human PDIA1 (Homo sapiens, UniProt P07237); assay: Insulin turbidity assay with recombinant PDIA1a domain; type: biochemical; conditions: read-out: PDIA1a IC50 (insulin reduction); PDIA1a domain 8 µg/ml
PDIA1a domain (residues 18–137) of human PDIA1, sequence (P07237 18-137): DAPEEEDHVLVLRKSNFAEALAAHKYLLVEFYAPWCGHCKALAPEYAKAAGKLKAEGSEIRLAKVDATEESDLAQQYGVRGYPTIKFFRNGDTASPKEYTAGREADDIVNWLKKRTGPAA
Method in brief: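 PDIA1a domain (human residues 18–137) was expressed in E. coli BL21(DE3) with an N-terminal His6-tag/TEV site, then purified by Ni affinity and size exclusion. Turbidity assay: 8 µg/ml protein in 0.1 mM potassium phosphate pH 7.6 and 2 mM EDTA, with 0.08 mM DTT during preincubation. Insulin with DTT was added to final 0.15 mM insulin and 0.16 mM DTT.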

arterial thrombosis = assay: Rat model of arterial thrombosis; type: in vivo; conditions: intravenously, 10 min prior to induction of arterial thrombosis, rats
Method in brief: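 Wistar rats were anaesthetised with pentobarbital (40 mg/kg i.p.) on a 37 °C heated table. Right common carotid artery was stimulated at 1 mA for 10 min via an anode under the artery and a subcutaneous hind-limb cathode.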

recombinant human PDIA1, sequence (P07237 18-508): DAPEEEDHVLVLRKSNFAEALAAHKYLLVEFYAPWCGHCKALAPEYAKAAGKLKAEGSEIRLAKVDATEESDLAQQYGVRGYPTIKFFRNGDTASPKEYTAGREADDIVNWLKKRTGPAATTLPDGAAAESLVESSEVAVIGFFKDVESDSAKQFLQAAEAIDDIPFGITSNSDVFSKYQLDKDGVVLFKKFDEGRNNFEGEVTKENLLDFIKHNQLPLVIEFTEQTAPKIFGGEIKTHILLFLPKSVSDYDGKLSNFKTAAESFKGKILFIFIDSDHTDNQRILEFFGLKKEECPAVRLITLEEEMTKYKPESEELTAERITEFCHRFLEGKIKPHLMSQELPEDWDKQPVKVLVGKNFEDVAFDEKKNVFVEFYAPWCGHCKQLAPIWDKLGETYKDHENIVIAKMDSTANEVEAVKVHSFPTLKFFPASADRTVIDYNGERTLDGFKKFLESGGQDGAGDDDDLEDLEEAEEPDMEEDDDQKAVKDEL

## NC(=O)C1CN1 (stereo not drawn) [Leakadine, 2-carbamoylaziridine]
Recombinant human PDIA1; read-out: Inhibition of PDIA1 activity
  inhibition at 1000 µM: ~30%

## CCCCc1ccc(S(=O)(=O)N2CC2C=O)cc1 (stereo not drawn) [Compound C-3273, 1–(4-Butylphenyl)sulphonylaziridine-2-carbaldehyde]
Recombinant human PDIA1
  IC50: 3.2 ± 0.2 µM
Recombinant human PDIA3
  IC50: 5.4 ± 0.2 µM
[1]
  IC50 at 24 h: < 1 µM

## CCCCc1ccc(S(=O)(=O)N2CC2C(C)=O)cc1 (stereo not drawn) [Compound C-3272, 1-[1–(4-Butylphenyl)sulphonylaziridin-2-yl]ethanone]
[1]
  IC50 at 24 h: < 1 µM

## COc1ccc(N2C(=O)/C(=C\c3ccc([N+](=O)[O-])s3)SC2=S)cc1 [CCF642]
CaCo-2 cells
  IC50, 72-h antiproliferative assay, CaCo-2: 0.41 ± 0.1 µg/mL (≈ 1.08 µM)
HT-29 cells
  IC50, 72-h antiproliferative assay, HT-29: 0.41 ± 0.05 µg/mL (≈ 1.08 µM)
[2]
  IC50: 13 ± 0.6 µM

## O=c1c(O[C@@H]2O[C@H](CO)[C@@H](O)[C@H](O)[C@H]2O)c(-c2ccc(O)c(O)c2)oc2cc(O)cc(O)c12 [isoquercetin]
Arterial thrombosis
  effect on arterial thrombus formation (thrombus weight): only tended to reduce thrombosis

## Cc1ccc(S(=O)(=O)N2CC2C(=O)O)cc1 (stereo not drawn) [Compound C-3612, Lithium 1-tosylaziridine-2-carboxylate]
[1]
  IC50 at 24 h: 2610 ± 89 µM

## PACMA31
[2]
  IC50: 18.3 ± 0.7 µM

## CC(=O)C1CN1S(=O)(=O)c1ccc(C)cc1 (stereo not drawn) [Compound C-3263, 1-[1-(p-tolylsulphonyl)aziridin-2-yl]ethanone]
Recombinant human PDIA1
  IC50: 15.6 ± 0.8 µM
[1]
  IC50 at 24 h: 8 ± 1 µM

## C[C@@H]1O[C@@H](OC[C@H]2O[C@@H](Oc3c(-c4ccc(O)c(O)c4)oc4cc(O)cc(O)c4c3=O)[C@H](O)[C@@H](O)[C@@H]2O)[C@H](O)[C@H](O)[C@H]1O [rutin]
Recombinant human PDIA1
  IC50: 4 ± 0.3 µM
Recombinant human PDIA3
  IC50: > 200 µM
Arterial thrombosis
  effect on arterial thrombus formation (thrombus weight): significantly inhibited arterial thrombus formation

## Cc1ccc(S(=O)(=O)N2CC2C#N)cc1 (stereo not drawn) [Compound C-3314, 1-(p-tolylsulphonyl)aziridine-2-carbonitrile]
Recombinant human PDIA3
  IC50: 188 ± 7.5 µM
[1]
  IC50 at 24 h: 52 ± 3 µM

## O=C(C1CC1)N1CCN(Cn2sc3ccccc3c2=O)CC1 [LOC14]
CaCo-2 cells
  IC50, 72-h antiproliferative assay, CaCo-2: 9.12 ± 3.4 µg/mL (≈ 28.7 µM)
HT-29 cells
  IC50, 72-h antiproliferative assay, HT-29: 12.64 ± 8.4 µg/mL (≈ 39.8 µM)

## Cc1ccc(S(=O)(=O)N2CC2C=O)cc1 (stereo not drawn) [Compound C-3262, 1-(p-tolylsulphonyl)aziridine-2-carbaldehyde]
[1]
  IC50 at 24 h: 4 ± 0.2 µM
